In ChEMBL document CHEMBL1124774, “Synthesis and biological activity of some derivatives of rifamycin P” (1990):
In brackets after ≈: the same amount, converted by molar mass.

How the values were obtained:
Assay type in all cases: functional
Escherichia coli = test: In vitro antibacterial activity of compound against Escherichia coli SKF 12140
Klebsiella pneumoniae = test: In vitro antibacterial activity of compound against Klebsiella pneumoniae ISM
[1] = test system: Mycobacterium scrofulaceum; test: In vitro activity of compound against slowly growing Mycobacterium scrofulaceum 1292
Summary of the method: (§1)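 Medium was Middlebrook 7H10 agar with 2% glycerol and 10% OADC. Organisms from Loevenstein-Jensen slants were grown in 7H9 broth with 0.5% Tween and 10% OADC, adjusted to McFarland no. 1, and spotted with a multipoint inoculator. Sealed plates were incubated at 22, 30 or 37 °C for 4-20 days depending on strain.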

[2] = test system: Mycobacterium scrofulaceum; test: In vitro activity of compound against slowly growing Mycobacterium scrofulaceum 1293; summary of the method: as §1
[3] = test system: Mycobacterium scrofulaceum; test: In vitro activity of compound against slowly growing Mycobacterium scrofulaceum 1297; summary of the method: as §1
[4] = test system: Mycobacterium scrofulaceum; test: In vitro activity of compound against slowly growing Mycobacterium scrofulaceum 1301; summary of the method: as §1
[5] = test system: Mycolicibacterium smegmatis; test: In vitro activity of compound against rapidly growing Mycobacterium smegmatis 139; summary of the method: as §1
[6] = test system: Mycolicibacterium smegmatis; test: In vitro activity of compound against rapidly growing Mycobacterium smegmatis 1442; summary of the method: as §1
[7] = test system: Mycolicibacterium smegmatis; test: In vitro activity of compound against rapidly growing Mycobacterium smegmatis 31; summary of the method: as §1
Mycobacterium xenopi [8] = test: In vitro activity compound against slowly growing Mycobacterium xenopi 1446; summary of the method: as §1
Mycobacterium xenopi [9] = test: In vitro activity of compound against slowly growing Mycobacterium xenopi 554; summary of the method: as §1
Mycobacterium xenopi [10] = test: In vitro activity of compound against slowly growing Mycobacterium xenopi 555; summary of the method: as §1
Mycolicibacterium phlei [11] = test: In vitro activity of compound against rapidly growing Mycobacterium phlei 141; summary of the method: as §1
Mycolicibacterium phlei [12] = test: In vitro activity of compound against rapidly growing Mycobacterium phlei 1283; summary of the method: as §1
Mycolicibacterium phlei [13] = test: In vitro activity of compound against rapidly growing Mycobacterium phlei 1289; summary of the method: as §1
Mycobacterium kansasii [14] = test: In vitro activity of compound against slowly growing Mycobacterium kansasii 1299; summary of the method: as §1
Mycobacterium marinum [15] = test: In vitro activity of compound against slowly growing Mycobacterium marinum 1388; summary of the method: as §1
Mycobacterium marinum [16] = test: In vitro activity of compound against slowly growing Mycobacterium marinum 1390; summary of the method: as §1
Mycobacterium marinum [17] = test: In vitro activity of compound against slowly growing Mycobacterium marinum 1391; summary of the method: as §1
[18] = test system: Mycolicibacterium fortuitum; test: In vitro activity of compound against rapidly growing Mycobacterium fortuitum 114; summary of the method: as §1
[19] = test system: Mycolicibacterium fortuitum; test: In vitro activity of compound against rapidly growing Mycobacterium fortuitum 1285; summary of the method: as §1
[20] = test system: Mycolicibacterium fortuitum; test: In vitro activity of compound against rapidly growing Mycobacterium fortuitum 1287; summary of the method: as §1
[21] = test system: Mycolicibacterium fortuitum; test: In vitro activity compound against rapidly growing Mycobacterium fortuitum 1302; summary of the method: as §1
[22] = test system: Mycolicibacterium fortuitum; test: In vitro activity of compound against rapidly growing Mycobacterium fortuitum 140; summary of the method: as §1
[23] = test system: Mycolicibacterium fortuitum; test: In vitro activity compound against rapidly growing Mycobacterium fortuitum 1440; summary of the method: as §1
[24] = test system: Mycolicibacterium fortuitum; test: In vitro activity of compound against rapidly growing Mycobacterium fortuitum 646; summary of the method: as §1
[25] = test system: Mycolicibacterium fortuitum; test: In vitro activity of compound against rapidly growing Mycobacterium fortuitum 726; summary of the method: as §1
Mycobacterium gordonae [26] = test: In vitro activity of compound against slowly growing Mycobacterium gordonae 1294; summary of the method: as §1
Mycobacterium gordonae [27] = test: In vitro activity of compound against slowly growing Mycobacterium gordonae 1441; summary of the method: as §1
Mycobacterium kansasii [28] = test: In vitro activity of compound against slowly growing Mycobacterium kansasii 1291; summary of the method: as §1
Mycobacterium kansasii [29] = test: In vitro activity of compound against slowly growing Mycobacterium kansasii 1298; summary of the method: as §1
[30] = test system: Mycolicibacterium flavescens; test: In vitro activity of compound against rapidly growing Mycobacterium flavescens 1284; summary of the method: as §1
[31] = test system: Mycolicibacterium flavescens; test: In vitro activity of compound against rapidly growing Mycobacterium flavescens 1286; summary of the method: as §1
Mycobacterium marinum [32] = test: In vitro activity of compound against slowly growing Mycobacterium marinum 1392 h; summary of the method: as §1
Mycobacterium marinum [33] = test: In vitro activity of compound against slowly growing Mycobacterium marinum 1393; summary of the method: as §1
Mycobacterium marinum [34] = test: In vitro activity of compound against slowly growing Mycobacterium marinum 1394; summary of the method: as §1
Mycobacterium marinum [35] = test: In vitro activity of compound against slowly growing Mycobacterium marinum 1447; summary of the method: as §1
[36] = test system: Mycobacterium tuberculosis; test: In vitro antibacterial activity of compound against Mycobacterium tuberculosis H37Rv ATCC 9660
Mycobacteroides chelonae = test: In vitro activity of compound against rapidly growing Mycobacterium chelonae 1443; summary of the method: as §1
Mycobacterium avium [37] = test: 50% inhibition of the 20 Mycobacterium (MAC) avium complex clinical isolates
Summary of the method: (§2)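 Agar-dilution MICs, 2-fold dilutions over 128-0.0001 μg/mL, on Middlebrook 7H10 agar with 2% glycerol and 10% OADC. Organisms from Loevenstein-Jensen slants were grown in 7H9 broth with 0.5% Tween and 10% OADC, adjusted to McFarland no. 1, and spotted with a multipoint inoculator. Plates were sealed and incubated at 22, 30 or 37 °C for 4-20 days depending on strain.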

Mycobacterium avium [38] = test: Minimum inhibitory concentration of compound against 20 Mycobacterium avium complex (MAC) clinical isolates; summary of the method: as §2
Neisseria gonorrhoeae = test: In vitro antibacterial activity of compound against Neisseria gonorrhoeae ISM 68/126
Pseudomonas aeruginosa = test: In vitro antibacterial activity of compound against Pseudomonas aeruginosa ATCC 10145
Summary of the method: (§3)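 Twofold microdilution MIC in Iso-Sensitest broth over 128-0.0001 µg/mL. Inoculum was 10^4 cfu/mL, with incubation at 37 °C for 18-24 h.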

Proteus vulgaris = test: In vitro antibacterial activity of compound against Proteus vulgaris X19H ATCC 881
[39] = test system: Staphylococcus epidermidis; test: In vitro antibacterial activity of compound against Staphylococcus epidermidis ATCC 12228; summary of the method: as §3
Streptococcus pyogenes = test: In vitro antibacterial activity of compound against Streptococcus pyogenes C 203 SKF 13400
Summary of the method: (§4)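 Streptococcal MICs were run by twofold microdilution in Todd-Hewitt broth over 128-0.0001 µg/mL. Inoculum was 10^4 cfu/mL, with incubation at 37 °C for 18-24 h.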

Staphylococcus aureus = test: In vitro antibacterial activity of compound against Staphylococcus aureus Tour L 165; summary of the method: as §3
Streptococcus pneumoniae = test: In vitro antibacterial activity of compound against Streptococcus pneumoniae UC 41; summary of the method: as §4
Enterococcus faecalis = test: In vitro antibacterial activity of compound against Streptococcus faecalis ATCC 7080.; summary of the method: as §3
[40] = test system: Mycolicibacterium fortuitum; test: In vitro activity of compound against rapidly growing Mycobacterium fortuitum 645; summary of the method: as §1
Haemophilus influenzae = test: In vitro antibacterial activity of compound against Haemophilus influenzae ATCC 19418
Mycobacterium xenopi [41] = test: In vitro activity of compound against slowly growing Mycobacterium xenopi 556; summary of the method: as §1

## COC1/C=C/OC2(C)Oc3c(C)c(O)c4c(O)c(c5c(c4c3C2=O)=NC2(CCN(CC(C)C)CC2)N=5)NC(=O)/C(C)=C\C=C\C(C)C(O)C(C)C(O)C(C)C(OC(C)=O)C1C (configuration not stated)
Escherichia coli
  MIC: 16 µg/mL (≈ 18.9 µM)
Klebsiella pneumoniae
  MIC: 16 µg/mL (≈ 18.9 µM)
[1]
  MIC50: 0.032 µg/mL (≈ 0.0378 µM)
[2]
  MIC50: 0.032 µg/mL (≈ 0.0378 µM)
[3]
  MIC50: 0.063 µg/mL (≈ 0.0744 µM)
[4]
  MIC50: 2 µg/mL (≈ 2.36 µM)
[5]
  MIC50: 4 µg/mL (≈ 4.72 µM)
[6]
  MIC50: 4 µg/mL (≈ 4.72 µM)
[7]
  MIC50: 4 µg/mL (≈ 4.72 µM)
Mycobacterium xenopi [8]
  MIC50: 0.125 µg/mL (≈ 0.148 µM)
Mycobacterium xenopi [9]
  MIC50: 0.125 µg/mL (≈ 0.148 µM)
Mycobacterium xenopi [10]
  MIC50: 0.125 µg/mL (≈ 0.148 µM)
Mycolicibacterium phlei [11]
  MIC50: 0.061 µg/mL (≈ 0.072 µM)
Mycolicibacterium phlei [12]
  MIC50: 0.016 µg/mL (≈ 0.0189 µM)
Mycolicibacterium phlei [13]
  MIC50: 2 µg/mL (≈ 2.36 µM)
Mycobacterium kansasii [14]
  MIC50: 0.5 µg/mL (≈ 0.59 µM)
Mycobacterium marinum [15]
  MIC50: 0.25 µg/mL (≈ 0.295 µM)
Mycobacterium marinum [16]
  MIC50: 1 µg/mL (≈ 1.18 µM)
Mycobacterium marinum [17]
  MIC50: 0.25 µg/mL (≈ 0.295 µM)
[18]
  MIC50: 8 µg/mL (≈ 9.44 µM)
[19]
  MIC50: 4 µg/mL (≈ 4.72 µM)
[20]
  MIC50: 1 µg/mL (≈ 1.18 µM)
[21]
  MIC50: 1 µg/mL (≈ 1.18 µM)
[22]
  MIC50: 4 µg/mL (≈ 4.72 µM)
[23]
  MIC50: 16 µg/mL (≈ 18.9 µM)
[24]
  MIC50: 8 µg/mL (≈ 9.44 µM)
[25]
  MIC50: 16 µg/mL (≈ 18.9 µM)
Mycobacterium gordonae [26]
  MIC50: 0.5 µg/mL (≈ 0.59 µM)
Mycobacterium gordonae [27]
  MIC50: 1 µg/mL (≈ 1.18 µM)
Mycobacterium kansasii [28]
  MIC50: 1 µg/mL (≈ 1.18 µM)
Mycobacterium kansasii [29]
  MIC50: 0.063 µg/mL (≈ 0.0744 µM)
[30]
  MIC50: 8 µg/mL (≈ 9.44 µM)
[31]
  MIC50: 0.063 µg/mL (≈ 0.0744 µM)
Mycobacterium marinum [32]
  MIC50: 0.25 µg/mL (≈ 0.295 µM)
Mycobacterium marinum [33]
  MIC50: 0.25 µg/mL (≈ 0.295 µM)
Mycobacterium marinum [34]
  MIC50: 0.25 µg/mL (≈ 0.295 µM)
Mycobacterium marinum [35]
  MIC50: 0.25 µg/mL (≈ 0.295 µM)
[36]
  MIC: 0.008 µg/mL (≈ 0.00944 µM)
Mycobacteroides chelonae
  MIC50: 32 µg/mL (≈ 37.8 µM)
Mycobacterium avium [37]
  MIC50: 1 µg/mL (≈ 1.18 µM)
Mycobacterium avium [38]
  MIC50: 0.25 µg/mL (≈ 0.295 µM)
Neisseria gonorrhoeae
  MIC: 0.5 µg/mL (≈ 0.59 µM)
Pseudomonas aeruginosa
  MIC: 8 µg/mL (≈ 9.44 µM)
Proteus vulgaris
  MIC: 16 µg/mL (≈ 18.9 µM)
[39]
  MIC: 0.032 µg/mL (≈ 0.0378 µM)
Streptococcus pyogenes
  MIC: 0.032 µg/mL (≈ 0.0378 µM)
Staphylococcus aureus
  MIC: 0.063 µg/mL (≈ 0.0744 µM)
Streptococcus pneumoniae
  MIC: 0.032 µg/mL (≈ 0.0378 µM)
Enterococcus faecalis
  MIC: 2 µg/mL (≈ 2.36 µM)
[40]
  MIC50: 1 µg/mL (≈ 1.18 µM)
Haemophilus influenzae
  MIC: 0.125 µg/mL (≈ 0.148 µM)
Mycobacterium xenopi [41]
  MIC50: 0.125 µg/mL (≈ 0.148 µM)
